SMILES strings stand for the structures. Calls of active or inactive are those of the source. Unless noted, no stated cut-off is given here; in the data, active means inhibition above about 30%; inactive means the rest.

A short description of assay [1]: Her2 expression decrease, cell viability multiplex – SKBR3 breast tumor cells, AlphaScreen, ATP viability, primary screen (AID 461;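 active means Her2 level under about 52% in both replicate screens, with viability over 70% of control, limit read from the data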;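 on Her2 level: lower value means less Her2 protein in the cells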;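 on viability: percent of carrier control wells set as 100% viability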). The conditions noted are these: SKBR3 Her2 protein level, 18-24 h, measured here: SKBR3 viability, ATP luminescence, at 10 µM. On the technique in general: Bead proximity is the source of the signal in Alpha formats.
The target in assay [2] is Receptor tyrosine-protein kinase erbB-2 (Homo sapiens) (UniProt P04626). The assay is described as above. The conditions noted are these: 18-24 h, at 10 µM, stronger effect = lower value.
The nature of assay [3]: reduced viability of SK-BR-3 breast cancer cells – cell-based, 24 h, human, pilot screen (AID 572;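 active means viability at or below 10% of carrier control in both of two separate runs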;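 further: compound exposure lasted between 18 and 24 h rather than exactly 24 h; 100% = carrier-treated control wells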). The note with it: SK-BR-3 viability, CellTiter-Glo luminescence, at 10 µM, stronger effect = lower value.
Assay [4] can be described thus: HUVEC growth inhibition – cell-based, human, primary screen (AID 575;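 active means viability at or below 30% in both replicate assays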;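 further: 100% = median of untreated cell wells with 0.1% DMSO on each plate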). The conditions noted are these: HUVEC proliferation, CellTiter-Glo luminescence, 72 h; at 10 µM; stronger effect = lower value. In a few lines: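 material = primary HUVEC, no more than 12 passages | input = 1250 cells per well | controls = vehicle and MePR control wells | measured by = CTG luminescence | times = 72 h compound incubation | format = collagen-coated 384-well format | read-out = % viability vs DMSO wells | doses = single 10 µM dose, 0.1% DMSO, from 5x medium stock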
On the technique in general: Cellular ATP, detected with luciferase, serves as a proxy for viable cell number.

Assay [5] can be described thus: H69AR cell proliferation blockers – human, duplicate replicates, primary screen (AID 580;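 active means viability at or under a set limit in both replicates, limit being median viability minus 3 SD, cut at about 48% in these data, passing the limit was not always enough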;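 further: 100% = mean luminescence of untreated wells and 0% = no signal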). The conditions noted are these: H69AR lung tumor cells viability, ATP luminescence, 72 h; at 10 µM; stronger effect = lower value.
Assay [6] in a line: MRP1 drug-resistance reversers in H69AR cells – cell-based, doxorubicin co-treatment, pilot screen (AID 601;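 active means viability loss from added drug above about 55%, and viability with drug at most 40%, in both replicates, limit read from the data, passing the limit was not always enough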). The note with it: CellTiter-Glo, 72 h, at 10 µM; for differential viability (reversal): stronger effect = higher value.
The nature of assay [7]: yeast transport mutant growth inhibition pilot in 384-well plates, post-Golgi transport modulator project (AID 636; in the data active means inhibition above about 31%). The conditions noted are these: absorbance 615 nm, about 18 h, stronger effect = higher value.
Assay [8] is described as follows: growth suppression of yeast trafficking mutant, preliminary HTS, modulators of trafficking downstream of Golgi apparatus project, 1536-format plate, OD 615 nm (AID 637). The conditions noted are these: yeast transport mutant growth, absorbance 615 nm, 18 h; stronger effect = higher value.
Setting [9] is: H69AR cells + 2 uM doxorubicin, measured here: viability with 2 uM doxorubicin, stronger effect = lower value.
Where [10] appears, read: H69AR cells, compound alone cytotoxicity.

Chain of Receptor tyrosine-protein kinase erbB-2 (Homo sapiens) (P04626 whole entry, looked up): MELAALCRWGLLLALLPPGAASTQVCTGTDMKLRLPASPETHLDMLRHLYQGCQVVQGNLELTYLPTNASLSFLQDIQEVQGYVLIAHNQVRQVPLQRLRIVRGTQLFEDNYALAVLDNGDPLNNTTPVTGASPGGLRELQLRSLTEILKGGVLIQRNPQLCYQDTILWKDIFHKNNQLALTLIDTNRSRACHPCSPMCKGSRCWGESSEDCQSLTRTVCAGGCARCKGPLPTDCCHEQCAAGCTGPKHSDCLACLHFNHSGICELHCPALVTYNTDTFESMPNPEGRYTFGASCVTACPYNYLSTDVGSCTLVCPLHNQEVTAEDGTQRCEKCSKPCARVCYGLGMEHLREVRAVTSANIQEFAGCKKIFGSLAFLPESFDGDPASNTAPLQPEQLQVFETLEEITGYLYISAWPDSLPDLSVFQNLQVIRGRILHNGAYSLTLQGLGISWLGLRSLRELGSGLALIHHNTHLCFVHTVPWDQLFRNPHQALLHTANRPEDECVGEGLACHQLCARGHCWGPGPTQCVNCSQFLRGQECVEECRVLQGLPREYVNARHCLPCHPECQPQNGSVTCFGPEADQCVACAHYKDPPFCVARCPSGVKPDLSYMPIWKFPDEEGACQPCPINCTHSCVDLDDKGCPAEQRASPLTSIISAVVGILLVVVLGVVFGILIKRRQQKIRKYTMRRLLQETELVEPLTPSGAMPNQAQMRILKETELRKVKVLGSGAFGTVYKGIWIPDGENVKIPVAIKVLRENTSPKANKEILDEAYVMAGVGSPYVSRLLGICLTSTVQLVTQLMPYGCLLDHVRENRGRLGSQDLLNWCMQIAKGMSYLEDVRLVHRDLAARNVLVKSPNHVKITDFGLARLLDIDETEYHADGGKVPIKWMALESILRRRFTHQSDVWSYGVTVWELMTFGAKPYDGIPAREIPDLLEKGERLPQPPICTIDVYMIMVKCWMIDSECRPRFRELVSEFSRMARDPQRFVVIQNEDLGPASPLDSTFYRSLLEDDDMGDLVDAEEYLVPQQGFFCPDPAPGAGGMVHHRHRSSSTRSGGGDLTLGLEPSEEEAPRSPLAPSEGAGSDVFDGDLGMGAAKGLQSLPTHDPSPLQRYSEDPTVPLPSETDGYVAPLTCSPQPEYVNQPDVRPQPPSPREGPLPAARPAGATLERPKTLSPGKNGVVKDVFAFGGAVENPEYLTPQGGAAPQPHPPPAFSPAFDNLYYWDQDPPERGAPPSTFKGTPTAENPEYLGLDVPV

Regarding `O=C(NCc1cccnc1)c1ccccc1Br`, the viability (in general, a read-out of living cells in per cent, often relative to untreated cells) was 110% in assay [1]; 110% (inactive) in assay [3]; 115% (inactive) in assay [4]; 95.1% (inactive) in assay [5]; 94.2% in assay [6] (setting [9]); 95.1% in assay [6] (setting [10]). Further, the Her2 level in assay [2] is 98.5% (inactive). For the same molecule, the differential viability (reversal) in assay [6] (H69AR cells + 2 uM doxorubicin) was 0.945% (inactive). Further, the inhibition (in general, the change of the read-out against control, counted positive when it falls) was -5.87% (inactive) in assay [7] and -2.42% (inactive) in assay [8].
`CCOC(=O)C1=C(C)Nc2ncnn2C1c1ccccc1F` (stereo not given): the viability in assay [1] was 94%; in assay [3] it was 94% (inactive); in assay [4], 116% (inactive); in assay [5] it was 95.6% (inactive); in assay [6] (setting [9]) it was 101%; in assay [6] (setting [10]) it was 95.6%. Further, in assay [2], the Her2 level is 110% (inactive). For the same molecule, the differential viability (reversal) in assay [6] (H69AR cells + 2 uM doxorubicin) is -5% (inactive). Moreover, the inhibition was -0.92% (inactive) in assay [7] and -1.29% (inactive) in assay [8].
For the molecule `CCCS(=O)(=O)N1CCN(C(=O)c2cccs2)CC1`, the viability in assay [1] was 99.5%; in assay [3] it was 99.5% (inactive); in assay [4], 110% (inactive); in assay [5] it was 99.9% (inactive); in assay [6] (setting [9]) it was 101%; in assay [6] (setting [10]), 99.9%. Further, the Her2 level in assay [2] is 99.5% (inactive). In addition, in assay [6] (H69AR cells + 2 uM doxorubicin), the differential viability (reversal) was -0.9% (inactive). Further, the inhibition in assay [7] is -1.07% (inactive); in assay [8], 2.95% (inactive).
For the molecule `Cc1ccc(-c2nnc(N(C)C(=O)c3ccccn3)s2)cn1`, the viability in assay [1] is 133%; in assay [3] it was 133% (inactive); in assay [4], 90.9% (inactive); in assay [5], 103% (inactive); in assay [6] (setting [9]), 82.3%; in assay [6] (setting [10]), 103%. Also, the Her2 level in assay [2] is 94.5% (inactive). The differential viability (reversal) in assay [6] (H69AR cells + 2 uM doxorubicin) is 20.9% (inactive). The figures for the inhibition in assay [7] and in assay [8] were -6.85% (inactive) and -4.6% (inactive), respectively.
As to `CCN(Cc1cc2cc(OC)ccc2[nH]c1=O)C(=O)c1ccncc1`, the viability in assay [1] is 89%; in assay [3], 89% (inactive); in assay [4] it was 97.8% (inactive); in assay [5] it was 99.5% (inactive); in assay [6] (setting [9]), 103%; in assay [6] (setting [10]), 99.5%. Further, the Her2 level in assay [2] was 100% (inactive). In assay [6] (H69AR cells + 2 uM doxorubicin), the differential viability (reversal) is -3.88% (inactive). The values for the inhibition in assay [7] and in assay [8] were -2.13% (inactive) and 9.05% (inactive), respectively.
In the case of `CCOC(=O)CSc1nc2ccccc2n2cnnc12`, the viability was 104% in assay [1]; 104% (inactive) in assay [3]; 91.4% (inactive) in assay [4]; 83.9% (inactive) in assay [5]; 81.1% in assay [6] (setting [9]); 83.9% in assay [6] (setting [10]). Besides, the Her2 level in assay [2] is 76.5% (inactive). Also, the differential viability (reversal) in assay [6] (H69AR cells + 2 uM doxorubicin) was 2.78% (inactive). Besides, the inhibition in assay [7] was -5.54% (inactive); in assay [8] it was -2% (inactive).
As to `CCCCC(CC)CNC(=O)C1CCCN(S(=O)(=O)c2cnc[nH]2)C1` (stereo not given), the viability in assay [1] was 91.5%; in assay [3], 91.5% (inactive); in assay [4], 105% (inactive); in assay [5] it was 92.2% (inactive); in assay [6] (setting [9]), 94.1%; in assay [6] (setting [10]), 92.2%. For the same molecule, the Her2 level in assay [2] is 95.5% (inactive). In addition, the differential viability (reversal) in assay [6] (H69AR cells + 2 uM doxorubicin) is -1.91% (inactive). Moreover, the values for the inhibition in assay [7] and in assay [8] were -2.67% (inactive) and 2.79% (inactive), respectively.
With `CCC(=O)N1CCN(CCN=CC2=C(O)CC(C)(C)CC2=O)CC1`, the viability in assay [1] is 90.5%; in assay [3], 90.5% (inactive); in assay [4] it was 79.6% (inactive); in assay [5] it was 107% (inactive); in assay [6] (setting [9]) it was 95.2%; in assay [6] (setting [10]), 107%. Besides, in assay [2], the Her2 level is 93.5% (inactive). In addition, the differential viability (reversal) in assay [6] (H69AR cells + 2 uM doxorubicin) is 11.3% (inactive). Besides, the inhibition in assay [7] was -1.6% (inactive); in assay [8], -6.77% (inactive).
As to `CN1CCN(CCCNC(=O)C2CC(=O)N(C3CCCCC3)C2)CC1` (stereo not given), the viability in assay [1] is 106%; in assay [3], 106% (inactive); in assay [4], 88.8% (inactive); in assay [5] it was 91.4% (inactive); in assay [6] (setting [9]), 95.2%; in assay [6] (setting [10]), 91.4%. In addition, the Her2 level in assay [2] was 90% (inactive). Moreover, in assay [6] (H69AR cells + 2 uM doxorubicin), the differential viability (reversal) is -3.83% (inactive). Also, the inhibition is -4.47% (inactive) in assay [7] and 3.06% (inactive) in assay [8].
Consider `Cc1ccc2nc(SCC(=O)NCc3ccco3)c(C#N)cc2c1`, for which the viability in assay [1] is 90.5%; in assay [3] it was 90.5% (inactive); in assay [4], 82.3% (inactive); in assay [5], 62.2% (inactive); in assay [6] (setting [9]), 69.7%; in assay [6] (setting [10]), 62.2%. Further, the Her2 level in assay [2] was 88.5% (inactive). In assay [6] (H69AR cells + 2 uM doxorubicin), the differential viability (reversal) is -7.5% (inactive). The inhibition in assay [7] is -4.74% (inactive); in assay [8], -3.27% (inactive).
For `O=c1cc(NCc2ccccc2)nc2n1CCCS2`, the viability in assay [1] was 103%; in assay [3], 103% (inactive); in assay [4], 104% (inactive); in assay [5], 92.1% (inactive); in assay [6] (setting [9]), 91.8%; in assay [6] (setting [10]), 92.1%. Also, in assay [2], the Her2 level was 98% (inactive). The differential viability (reversal) in assay [6] (H69AR cells + 2 uM doxorubicin) is 0.29% (inactive). In addition, the results for the inhibition in assay [7] and in assay [8] were -3.68% (inactive) and -5.71% (inactive), respectively.
`COc1ccccc1C(=O)N1CCNC(=O)C1CC(=O)Nc1ccc(Cl)cc1` (stereo not given): the viability was 97.5% in assay [1]; 97.5% (inactive) in assay [3]; 99.6% (inactive) in assay [4]; 95.5% (inactive) in assay [5]; 98.3% in assay [6] (setting [9]); 95.5% in assay [6] (setting [10]). In addition, the Her2 level in assay [2] is 89.5% (inactive). Also, the differential viability (reversal) in assay [6] (H69AR cells + 2 uM doxorubicin) is -2.83% (inactive). The inhibition was 1.71% (inactive) in assay [7] and -2.74% (inactive) in assay [8].
For `Cc1c[nH]c2cccc(OCC(O)CNC(C)(C)C)c12` (stereo not given), the viability in assay [1] is 91.5%; in assay [3], 91.5% (inactive); in assay [4], 100% (inactive); in assay [5] it was 88.3% (inactive); in assay [6] (setting [9]), 88%; in assay [6] (setting [10]), 88.3%. The Her2 level in assay [2] was 96% (inactive). Besides, the differential viability (reversal) in assay [6] (H69AR cells + 2 uM doxorubicin) was 0.28% (inactive). For the same molecule, the inhibition in assay [7] is -3.6% (inactive); in assay [8], 17.8% (inactive).
Turning to `COc1ccc(OC)c(C2C(C#N)=C(N)Oc3cc(C)[nH]c(=O)c32)c1` (stereo not given), the viability is 92% in assay [1]; 92% (inactive) in assay [3]; 83.8% (inactive) in assay [4]; 99.5% (inactive) in assay [5]; 99% in assay [6] (setting [9]); 99.5% in assay [6] (setting [10]). The Her2 level in assay [2] was 84.5% (inactive). For the same molecule, in assay [6] (H69AR cells + 2 uM doxorubicin), the differential viability (reversal) was 0.505% (inactive). Besides, the inhibition was -3.87% (inactive) in assay [7] and 0.49% (inactive) in assay [8].

The values above are taken from PubChem BioAssay.
